The results in this text go back to ChEMBL document CHEMBL1144265, “Syntheses of 2,4,6-trisubstituted triazines as antimalarial agents” (Bioorg Med Chem Lett, 2005).

The nature of series [1]: Partition coefficient (logP). The settings on record: octanol/water. It counts as physicochemical.
Series [2] is described as follows: In vitro PKa value was determined. In kind it is physicochemical.
The next series relates to Plasmodium falciparum. Kind of series: In vitro minimum inhibiting concentration for schizont maturation from ring stage parasite over 40 hrs. It counts as functional. In outline: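 P. falciparum NF-54 kept in RPMI-1640 with 25 mM HEPES and 1% D-glucose. Rieckmann microassay: compound at […] in duplicate wells with parasitized cells, 37 °C in a candle jar for 36–40 h. Giemsa-stained smears were read by microscopy for ring-to-trophozoite/schizont maturation. MIC taken as the concentration that blocks complete maturation to schizonts.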

Converted amounts (≈) assume the structure as drawn.

As for `O=[N+]([O-])c1ccc(Nc2nc(N3CCOCC3)nc(N3CCOCC3)n2)cc1`, the logP (commonly a log measure of how a compound divides between an organic and an aqueous phase) in series [1] is -0.06. Also, the pKa (as a rule, the pH at which an ionisable group is half protonated) in series [2] turned out to be 2.98. Further, the MIC – broadly, the lowest concentration that inhibits growth of the organism – with Plasmodium falciparum came to 10 µg/mL (≈ 25.8 µM).
In the case of `O=[N+]([O-])c1ccc(Nc2nc(Nc3cccc(F)c3)nc(Nc3cccc(F)c3)n2)cc1`, the logP in series [1] came to 1.94. For the same molecule, the pKa in series [2] came to 3.13. In the series with Plasmodium falciparum, the MIC was determined as 10 µg/mL (≈ 23 µM).
The like results for `O=[N+]([O-])c1ccc(Nc2nc(NCCCn3ccnc3)nc(NCCCn3ccnc3)n2)cc1` were, in that order, 0.345, 1.96 and 1 µg/mL (≈ 2.16 µM).
For `O=[N+]([O-])c1ccc(Nc2nc(NC3CCCCC3)nc(NC3CCCCC3)n2)cc1`, in that order: 0.356, 2.58 and 1 µg/mL (≈ 2.43 µM).
The like results for `O=[N+]([O-])c1ccc(Nc2nc(N3CCc4cccnc4C3)nc(N3CCc4cccnc4C3)n2)cc1` were, in that order, 1.64, 2.94 and 10 µg/mL (≈ 20.8 µM).
`CN1CCN(c2nc(Nc3ccc([N+](=O)[O-])cc3)nc(N3CCN(C)CC3)n2)CC1` gave a lipophilicity (logP) in series [1] of 0.228. Also, the pKa in series [2] amounted to 1.88. Besides, in the series on Plasmodium falciparum, the MIC came out at 1 µg/mL (≈ 2.42 µM).
The like results for `O=[N+]([O-])c1ccc(Nc2nc(NCCO)nc(NCCO)n2)cc1` were, in that order, -0.56, 2.86 and 50 µg/mL (≈ 149 µM).
For `O=[N+]([O-])c1ccc(Nc2nc(NC3CCCCCC3)nc(NC3CCCCCC3)n2)cc1`, in that order: 0.372, 2.64 and 2 µg/mL (≈ 4.55 µM).
The like results for `CCN(CC)c1nc(Nc2ccc([N+](=O)[O-])cc2)nc(N(CC)CC)n1` were, in that order, 2.06, 3.05 and 10 µg/mL (≈ 27.8 µM).
With `O=[N+]([O-])c1ccc(Nc2nc(N3CCCCC3)nc(N3CCCCC3)n2)cc1`, the logP in series [1] is 2.54. In series [2], this molecule returned a pKa of 3.95. This molecule also showed an MIC in the series on Plasmodium falciparum of 50 µg/mL (≈ 130 µM).
For `O=[N+]([O-])c1ccc(Nc2nc(N3CCCC3)nc(N3CCCC3)n2)cc1`, in that order: 2.46, 3.62 and 50 µg/mL (≈ 141 µM).
With `CCCCNc1nc(NCCCC)nc(Nc2ccc([N+](=O)[O-])cc2)n1`, the logP in series [1] was determined as 0.396. Further, the pKa in series [2] was 2.32. Besides, the MIC against Plasmodium falciparum came to 2 µg/mL (≈ 5.56 µM).
The like results for `CC(C)(C)Nc1nc(Nc2ccc([N+](=O)[O-])cc2)nc(NC(C)(C)C)n1` were, in that order, 2.84, 3.68 and 50 µg/mL (≈ 139 µM).
In turn, `O=[N+]([O-])c1ccc(Nc2nc(N3CCN(c4ccccc4)CC3)nc(N3CCN(c4ccccc4)CC3)n2)cc1` came in with a logP in series [1] of 1.64. In addition, the pKa in series [2] amounted to 2.86. In the series with Plasmodium falciparum, this molecule had an MIC of 10 µg/mL (≈ 18.6 µM).
The like results for `O=[N+]([O-])c1ccc(Nc2nc(N3CCN(Cc4ccccc4)CC3)nc(N3CCN(Cc4ccccc4)CC3)n2)cc1` were, in that order, 0.92, 2.12 and 2 µg/mL (≈ 3.54 µM).
Molecule `O=[N+]([O-])c1ccc(Nc2nc(NCc3ccccc3)nc(NCc3ccccc3)n2)cc1` came in with a logP in series [1] of 1.68. In addition, the pKa in series [2] is 2.88. The molecule also displayed an MIC in the series on Plasmodium falciparum of 10 µg/mL (≈ 23.4 µM).
For the molecule `CC1(C)N=C(N)N=C(N)N1c1ccc(Cl)cc1` [CYCLOGUANIL], in series [1], the logP was found to be 2.94. The same molecule returned a pKa in series [2] of 3.82. The molecule further returned an MIC with Plasmodium falciparum of 64 µg/mL (≈ 254 µM).
